Molecules are shown by their SMILES. Calls of active or inactive are those of the source.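 Rule for the calls, unless noted: active = GFP response above 150% of the DMSO level; inconclusive = fewer than 70 events counted for a yeast strain; inactive = the rest.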

Data on eight compounds can be found in PubChem BioAssay.

A short description of assay [1]: hit retest on RPL19A-GFP reporter strain – cell-based, S. cerevisiae, flow cytometry, cherry picks, mother/daughter gates, confirmation (AID 2270;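 active = GFP response below 50% of the DMSO control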). As to conditions: 3 h, at 10 µM, stronger effect = lower value, 100 = same GFP as DMSO wells.
A short description of assay [2]: yeast TOR pathway reporter LAP4-GFP change – cell-based, cherry picks, flow cytometry, mother/daughter gates, confirmation (AID 2271;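 active = GFP response above 150% of the DMSO control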;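 note: ratio of sample to DMSO plate mean so 100% equals DMSO level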). As to conditions: S. cerevisiae LAP4-GFP strain, 3 h, at 10 µM, stronger effect = higher value, 100 means same as DMSO control. The procedure, abridged:
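Material: Alexa Fluor 633-labelled Saccharomyces cerevisiae GFP-fusion strain, single-plex | Amount: Yeast cells seeded at OD600 of 0.2 | Buffer or medium: SC growth medium | Schedule: 3 h exposure, 30 °C | Measured by: HT flow cytometry, GFP fluorescence channel | Evaluation: % GFP response vs DMSO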

Assay [3] can be described thus: TOR pathway reporter MEP2-GFP, retest of hits – S. cerevisiae, flow cytometry GFP, cherry picks, confirmation (AID 2272;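 active = GFP response above 150% of the DMSO control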;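 note: ratio of well signal to plate DMSO mean so 100% equals DMSO level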). The conditions noted are these: S. cerevisiae MEP2-GFP strain, 3 h, at 10 µM, stronger effect = higher value.
Assay [4] can be described thus: yeast AGP1-GFP fluorescence change, single-dose – cell-based, flow cytometry, S. cerevisiae, cherry picks, confirmation (AID 2273).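 Note: median GFP channel fluorescence over the whole cell population gate.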 The conditions noted are these: S. cerevisiae AGP1-GFP strain, 3 h, at 10 µM.
A short description of assay [5]: TOR pathway CIT2 reporter hit retest – S. cerevisiae, GFP fusion, cherry picks, mother/daughter gates, confirmation (AID 2274). The conditions noted are these: S. cerevisiae CIT2-GFP strain, flow cytometry, 3 h, at 10 µM, stronger effect = higher value.
[6] abbreviates: measured here: daughter cell gate.
Where [7] appears, read: measured here: mother cell gate.
Setting [8] is: measured here: daughter cell gate response.
The mark [9] stands for this setting: measured here: mother cell gate response.

As to `O=c1[nH]n(Cc2ccccc2)c2ccccc12`, the GFP response vs DMSO in assay [1] was 97.6% (inactive); in assay [1] (setting [6]), 97.8%; in assay [1] (setting [7]), 97.8%; in assay [3], 102% (inactive). Besides, the GFP response relative to DMSO in assay [2] was 103% (inactive); in assay [2] (setting [8]), 102%; in assay [2] (setting [9]) it was 103%. The GFP response, % of DMSO in assay [4] is 98.7% (inactive); in assay [5], 96.4% (inactive); in assay [5] (setting [6]), 96.4%; in assay [5] (setting [7]) it was 94.5%.

In the case of `Cc1cc(S(=O)(=O)ON2C(=O)c3ccccc3C2=O)ccc1F`, the GFP response vs DMSO in assay [1] is 78.2% (inactive); in assay [1] (setting [6]) it was 84.3%; in assay [1] (setting [7]), 66.6%; in assay [3], 108% (inactive). Also, the results for the GFP response relative to DMSO in assay [2], in assay [2] (setting [8]) and in assay [2] (setting [9]) were 153% (active), 153% and 160%, respectively. Besides, the GFP response, % of DMSO was 105% (inactive) in assay [4], 120% (inactive) in assay [5], 84.1% in assay [5] (setting [6]) and 98.7% in assay [5] (setting [7]).

For the compound `Cc1cc(Br)c2c(c1)/C(=C/C(=O)c1cccs1)C(=O)N2`, the GFP response vs DMSO in assay [1] was 99.6% (inactive); in assay [1] (setting [6]) it was 99.1%; in assay [1] (setting [7]), 99.2%; in assay [3], 105% (inactive). Also, the results for the GFP response relative to DMSO in assay [2], in assay [2] (setting [8]) and in assay [2] (setting [9]) were 115% (inactive), 115% and 117%, respectively. Further, the GFP response, % of DMSO in assay [4] is 107% (inactive); in assay [5] it was 98.4% (inactive); in assay [5] (setting [6]) it was 93.7%; in assay [5] (setting [7]), 95.7%.

On to `CCNC(=O)c1ccccc1-c1nc(-c2ccccc2Cl)no1`, for which the GFP response vs DMSO in assay [1] was 95.6% (inactive); in assay [1] (setting [6]), 94.7%; in assay [1] (setting [7]) it was 95%; in assay [3] it was 103% (inactive). For the same compound, the GFP response relative to DMSO is 104% (inactive) in assay [2], 97.5% in assay [2] (setting [8]) and 104% in assay [2] (setting [9]). For the same compound, the GFP response, % of DMSO was 98.6% (inactive) in assay [4], 98.6% (inactive) in assay [5], 99.3% in assay [5] (setting [6]) and 97.1% in assay [5] (setting [7]).

Consider `Cc1cc(-c2csc3nc[nH]c(=S)c23)cc(C)c1C`, for which the GFP response vs DMSO in assay [1] was 96.3% (inactive); in assay [1] (setting [6]), 98.1%; in assay [1] (setting [7]), 95%; in assay [3] it was 127% (inactive). Further, the GFP response relative to DMSO is 112% (inactive) in assay [2], 114% in assay [2] (setting [8]) and 109% in assay [2] (setting [9]). Besides, the GFP response, % of DMSO in assay [4] was 118% (inactive); in assay [5], 106% (inactive); in assay [5] (setting [6]), 110%; in assay [5] (setting [7]) it was 104%.

Take `O=C(OCc1cccc([N+](=O)[O-])c1)c1cnccn1`: the GFP response vs DMSO in assay [1] is 98.5% (inactive); in assay [1] (setting [6]), 99.5%; in assay [1] (setting [7]), 97.1%; in assay [3], 103% (inactive). Also, the GFP response relative to DMSO in assay [2] is 102% (inactive); in assay [2] (setting [8]) it was 97.5%; in assay [2] (setting [9]), 105%. Besides, the GFP response, % of DMSO was 97% (inactive) in assay [4], 98.6% (inactive) in assay [5], 101% in assay [5] (setting [6]) and 96% in assay [5] (setting [7]).

Turning to `Cn1c(=O)c(C(=O)NC2CCCCCCC2)c(O)c2ccccc21`, the GFP response vs DMSO in assay [1] is 101% (inactive); in assay [1] (setting [6]) it was 102%; in assay [1] (setting [7]) it was 103%; in assay [3] it was 95.7% (inactive). Besides, the GFP response relative to DMSO in assay [2] is 93.8% (inactive); in assay [2] (setting [8]), 94.1%; in assay [2] (setting [9]) it was 96.2%. The GFP response, % of DMSO in assay [4] is 98.9% (inactive); in assay [5], 107% (inactive); in assay [5] (setting [6]) it was 105%; in assay [5] (setting [7]), 111%.

For the compound `COc1cccc(C(=O)N/N=C(\CC(C)C)c2ccccc2)c1`, the GFP response vs DMSO was 97.8% (inactive) in assay [1], 97% in assay [1] (setting [6]), 97.7% in assay [1] (setting [7]) and 103% (inactive) in assay [3]. Also, the GFP response relative to DMSO in assay [2] is 100% (inactive); in assay [2] (setting [8]) it was 101%; in assay [2] (setting [9]), 102%. Also, the GFP response, % of DMSO in assay [4] is 98.4% (inactive); in assay [5] it was 101% (inactive); in assay [5] (setting [6]), 103%; in assay [5] (setting [7]) it was 103%.
